Key:
Stability in plasma [1] = format: in vitro ADME; settings: rat plasma diluted 1:1 with PBS, 15 μM, up to 1 h, 37°C
Stability in plasma [2] = format: in vitro ADME; settings: mouse plasma diluted 1:1 with PBS, 15 μM, up to 1 h, 37°C
Caco-2 cells = test: Bi-directional permeability study using Caco-2 cells; settings: for % Recovery of Test Article A–B (mean) / % Recovery of Test Article B-A (mean): end of experiment
CYP2C9 = CYP2C9 (Homo sapiens, UniProt P11712); test: CYP inhibition in human liver microsomes; format: in vitro ADME; settings: 1 or 10 μM test article, 20 min, 37°C
Chain of CYP2C9 (P11712 whole entry): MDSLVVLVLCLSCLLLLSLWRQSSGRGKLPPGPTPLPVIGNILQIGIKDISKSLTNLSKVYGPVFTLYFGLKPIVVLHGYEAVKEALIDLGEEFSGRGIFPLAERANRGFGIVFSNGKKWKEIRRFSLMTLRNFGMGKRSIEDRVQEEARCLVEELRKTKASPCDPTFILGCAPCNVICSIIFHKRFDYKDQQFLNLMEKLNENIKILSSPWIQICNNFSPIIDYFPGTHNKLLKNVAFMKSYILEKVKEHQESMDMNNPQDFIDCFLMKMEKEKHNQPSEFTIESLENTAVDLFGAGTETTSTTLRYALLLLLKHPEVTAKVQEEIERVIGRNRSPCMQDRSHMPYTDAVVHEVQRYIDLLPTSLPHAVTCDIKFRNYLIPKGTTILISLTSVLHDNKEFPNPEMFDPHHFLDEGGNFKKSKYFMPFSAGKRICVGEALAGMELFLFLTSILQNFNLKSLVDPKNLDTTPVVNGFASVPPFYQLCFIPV
In short: (§1)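 Pooled human liver microsomes (0.5 mg/mL), 2.5 mM NADPH, 3.3 mM MgCl₂, 0.1 M phosphate pH 7.4, 0.3% DMSO, probe cocktail near Km: phenacetin 25 μM (1A2), bupropion 25 μM (2B6), diclofenac 10 μM (2C9), mephenytoin 20 μM (2C19), bufuralol 10 μM (2D6), testosterone 50 μM and midazolam 4 μM (3A4). Cold acetonitrile quench; LC-MS/MS metabolite peak-area ratio over mean control ×100; n = 3.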

CYP2B6 = target: T1, CYP2B6 (Homo sapiens, UniProt P20813); test: CYP inhibition in human liver microsomes; format: in vitro ADME; settings: 1 or 10 μM test article, 20 min, 37°C
T1 sequence (P20813 1-491): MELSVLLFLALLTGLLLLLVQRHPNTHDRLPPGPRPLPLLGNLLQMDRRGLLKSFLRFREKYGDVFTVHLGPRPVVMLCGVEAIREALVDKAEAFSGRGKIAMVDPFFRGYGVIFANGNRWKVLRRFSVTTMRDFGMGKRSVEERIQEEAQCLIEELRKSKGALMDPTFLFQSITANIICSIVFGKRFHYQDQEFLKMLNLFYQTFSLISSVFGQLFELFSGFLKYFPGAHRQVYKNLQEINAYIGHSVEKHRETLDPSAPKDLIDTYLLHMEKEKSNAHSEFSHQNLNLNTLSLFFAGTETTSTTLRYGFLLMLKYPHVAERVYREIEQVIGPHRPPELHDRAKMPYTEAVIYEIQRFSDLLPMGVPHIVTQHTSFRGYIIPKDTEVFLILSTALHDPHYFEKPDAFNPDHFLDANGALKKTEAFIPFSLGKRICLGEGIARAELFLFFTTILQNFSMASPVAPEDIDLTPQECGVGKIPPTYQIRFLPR
In short: as §1

CYP1A2 = target: T2, CYP1A2 (Homo sapiens, UniProt P05177); test: CYP inhibition in human liver microsomes; format: in vitro ADME; settings: 1 or 10 μM test article, 20 min, 37°C
T2 sequence (P05177 1-516): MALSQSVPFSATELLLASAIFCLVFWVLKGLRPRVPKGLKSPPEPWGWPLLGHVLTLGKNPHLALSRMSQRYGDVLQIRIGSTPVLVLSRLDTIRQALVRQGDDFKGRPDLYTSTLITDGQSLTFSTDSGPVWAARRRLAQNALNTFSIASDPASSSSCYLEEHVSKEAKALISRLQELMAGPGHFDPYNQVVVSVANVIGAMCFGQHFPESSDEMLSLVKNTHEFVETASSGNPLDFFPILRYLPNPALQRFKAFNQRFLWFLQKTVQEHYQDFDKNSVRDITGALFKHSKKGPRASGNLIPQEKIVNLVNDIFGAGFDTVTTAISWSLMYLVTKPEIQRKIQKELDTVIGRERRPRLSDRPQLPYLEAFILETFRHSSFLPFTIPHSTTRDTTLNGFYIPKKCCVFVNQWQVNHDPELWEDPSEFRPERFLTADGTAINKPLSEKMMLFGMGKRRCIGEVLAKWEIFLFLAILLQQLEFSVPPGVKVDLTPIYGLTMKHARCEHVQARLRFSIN
In short: as §1

CYP3A4 = CYP3A4 (Homo sapiens, UniProt P08684); test: CYP inhibition in human liver microsomes; format: in vitro ADME; settings: 1 or 10 μM test article, 20 min, 37°C
Chain of CYP3A4 (P08684 whole entry): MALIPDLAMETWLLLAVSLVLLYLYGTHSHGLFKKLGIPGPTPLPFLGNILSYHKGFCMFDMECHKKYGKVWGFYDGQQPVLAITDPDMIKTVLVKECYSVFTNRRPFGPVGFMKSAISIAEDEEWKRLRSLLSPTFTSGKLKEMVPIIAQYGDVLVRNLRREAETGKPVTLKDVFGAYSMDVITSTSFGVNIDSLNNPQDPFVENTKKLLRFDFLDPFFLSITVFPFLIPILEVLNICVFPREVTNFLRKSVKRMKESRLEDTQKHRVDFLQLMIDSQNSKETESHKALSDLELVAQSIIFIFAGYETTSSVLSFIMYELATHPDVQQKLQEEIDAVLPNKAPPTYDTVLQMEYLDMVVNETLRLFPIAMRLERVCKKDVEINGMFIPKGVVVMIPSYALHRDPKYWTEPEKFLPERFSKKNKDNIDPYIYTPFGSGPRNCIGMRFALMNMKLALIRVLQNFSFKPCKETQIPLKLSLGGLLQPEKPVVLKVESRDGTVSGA
In short: as §1

CYP2D6 = CYP2D6 (Homo sapiens, UniProt P10635); test: CYP inhibition in human liver microsomes; format: in vitro ADME; settings: 1 or 10 μM test article, 20 min, 37°C
Chain of CYP2D6 (P10635 whole entry): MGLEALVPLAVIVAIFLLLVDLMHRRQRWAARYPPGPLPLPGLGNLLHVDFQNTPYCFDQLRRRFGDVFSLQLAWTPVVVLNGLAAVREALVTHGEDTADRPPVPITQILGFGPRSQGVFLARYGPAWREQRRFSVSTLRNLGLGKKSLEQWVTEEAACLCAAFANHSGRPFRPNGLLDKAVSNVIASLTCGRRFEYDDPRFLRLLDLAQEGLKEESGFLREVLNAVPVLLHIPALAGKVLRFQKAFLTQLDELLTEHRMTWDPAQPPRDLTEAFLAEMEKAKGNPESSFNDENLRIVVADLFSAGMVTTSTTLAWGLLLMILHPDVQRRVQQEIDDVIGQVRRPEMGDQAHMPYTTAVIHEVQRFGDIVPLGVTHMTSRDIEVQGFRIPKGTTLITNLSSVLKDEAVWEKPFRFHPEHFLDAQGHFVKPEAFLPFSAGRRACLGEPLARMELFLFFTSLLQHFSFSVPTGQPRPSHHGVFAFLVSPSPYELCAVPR
In short: as §1

Stability in plasma [3] = format: in vitro ADME; settings: dog plasma diluted 1:1 with PBS, 15 μM, up to 1 h, 37°C
[4] = Stability in simulated gastric fluid; format: in vitro ADME; settings: SGF pH 1.2 with pepsin, 37°C, 60 min
In short: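 Simulated gastric fluid (pH 1.2) contained 3.2 g/L porcine pepsin, 2 g/L NaCl and 8 mL/L 6 N HCl, stored at 2–8°C and pre-warmed to 37°C. […] Reactions were stopped with 0.1 M sodium carbonate and chilled acetonitrile containing ¹³C internal standard, filtered, and analysed by LC-MS; content is expressed relative to initial.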

human plasma proteins = test: Plasma protein binding by gel filtration; format: in vitro ADME; settings: 2 h, 37°C
In short: (§2)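 Test compound (2.65, 13.3 and 40.0 μM final) was incubated in plasma for 2 h at 37°C. Bound compound was separated on Sephadex G-25 by spin filtration (5 min, 200 × g). Eluates were run in duplicate: EDTA addition, chloroform:methanol extraction, acetonitrile precipitation, then LC-MS/MS (MRM 751 → 195, positive ESI) against 15 plasma standards from 0 to 66.7 μM. Eluate concentration was corrected for protein dilution, measured by microbiuret against BSA standards. % bound = corrected/total (mean ± SD, n = 3).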

CYP2C19 = CYP2C19 (Homo sapiens, UniProt P33261); test: CYP inhibition in human liver microsomes; format: in vitro ADME; settings: 1 or 10 μM test article, 20 min, 37°C
Chain of CYP2C19 (P33261 whole entry): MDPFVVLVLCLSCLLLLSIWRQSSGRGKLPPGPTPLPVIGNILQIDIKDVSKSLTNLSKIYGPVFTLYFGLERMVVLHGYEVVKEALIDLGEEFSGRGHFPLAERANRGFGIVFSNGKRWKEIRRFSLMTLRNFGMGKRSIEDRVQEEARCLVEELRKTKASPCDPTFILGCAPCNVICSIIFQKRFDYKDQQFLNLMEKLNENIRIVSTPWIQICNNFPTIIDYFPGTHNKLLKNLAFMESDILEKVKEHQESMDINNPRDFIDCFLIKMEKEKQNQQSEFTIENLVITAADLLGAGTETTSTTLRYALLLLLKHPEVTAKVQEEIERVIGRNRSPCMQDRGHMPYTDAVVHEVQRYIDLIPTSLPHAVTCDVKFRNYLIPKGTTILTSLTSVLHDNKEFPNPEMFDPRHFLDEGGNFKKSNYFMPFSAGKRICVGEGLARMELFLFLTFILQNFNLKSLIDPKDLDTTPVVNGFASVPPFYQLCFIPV
In short: as §1

dog plasma proteins = test: Plasma protein binding by gel filtration; format: in vitro ADME, beagle dog; settings: 2.7, 13.3 and 40.0 μM, 2 h, 37°C
In short: as §2

[5] = Stability in acidic aqueous buffered solutions; format: physicochemical; settings: for stability in acidic buffer: 48 h, 25°C/60%RH
In short: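 Test compound at 10 mg/mL was held in USP buffers: hydrochloric acid (pH 1.40), acetate (pH 4.50) and phosphate (pH 6.80). Incubation was at 25°C/60% RH in sealed, light-protected glass vials. Aliquots taken at 1, 3, 6, 24 and 48 h were diluted 10-fold and analysed by LC-MS, as for the microsomal stability samples.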

rat plasma proteins = test: Plasma protein binding by gel filtration; format: in vitro ADME, Sprague Dawley rat; settings: 2 h, 37°C
In short: as §2

[6] = Permeability through Transwell plate not containing Caco-2 cells; format: in vitro ADME; settings: 24-well Transwell plate not containing Caco-2 cells
In short: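 This run repeated the Caco-2 bi-directional protocol in a Transwell plate without cells. Test compound (10 and 50 μM final) in HBSS, pH 7.4, was placed in duplicate wells for each direction. Receiver aliquots were taken at 30, 60, 90 and 120 min into 10 mM EDTA and replaced with fresh medium. Donor wells were sampled at start and end for recovery. Analysis was LC-MS/MS (positive ESI, MRM), and Papp was calculated from dQ/dt, receiver volume, membrane area and initial concentration.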

Stability in plasma [7] = format: in vitro ADME; settings: human plasma diluted 1:1 with PBS, 15 μM, up to 1 h, 37°C
[8] = Metabolic stability using pooled human liver microsomes; format: in vitro ADME; settings: 10 and 50 μM, active microsomes, up to 60 min, 37°C
[9] = orally administered, 225 mg/kg; cited from earlier work
P-gp = test: Bi-directional permeability study using Caco-2 cells; settings: human; for Papp A→B at 120 min, 1 μM: Caco-2, pH 6, Papp A–B (mean); for Papp B→A at 120 min, 1 μM: Caco-2, pH 7.4, Papp B-A (mean)
[10] = negative control; cited from earlier work

## O=C(NCCCN(CCCCN(CCCNC(=O)c1cccc(=O)n1O)C(=O)c1cccc(=O)n1O)C(=O)c1cccc(=O)n1O)c1cccc(=O)n1O [3,4,3-LI(1,2-HOPO)]
Stability in plasma [1]
  stability in plasma (% of test article remaining): No degradation
Stability in plasma [2]
  stability in plasma (% of test article remaining): No degradation
Caco-2 cells; 10 μM + 100 μM ketoconazole
  % Recovery of Test Article A–B (mean): 120.6%
  % Recovery of Test Article B-A (mean): 90.3%
Caco-2 cells; 10 μM
  % Recovery of Test Article A–B (mean): 112.2%
  % Recovery of Test Article B-A (mean): 87.2%
Caco-2 cells; 50 μM + 100 μM ketoconazole
  % Recovery of Test Article A–B (mean): 114.9%
  % Recovery of Test Article B-A (mean): 85.7%
Caco-2 cells; 50 μM
  % Recovery of Test Article A–B (mean): 105.5%
  % Recovery of Test Article B-A (mean): 97.6%
Caco-2 cells; 10 and 50 μM solutions, lower limit of quantitation
  concentration in the receiving wells: < 0.5 µM
Caco-2 cells; bi-directional, 10 and 50 μM
  permeability across the Caco-2 monolayer: not permeable
CYP2C9
  % CYP activity relative to control: none of the CYP isoforms were significantly influenced
CYP2B6
  % CYP activity relative to control: none of the CYP isoforms were significantly influenced
CYP1A2
  % CYP activity relative to control: none of the CYP isoforms were significantly influenced
CYP3A4
  % CYP activity relative to control: none of the CYP isoforms were significantly influenced
CYP2D6
  % CYP activity relative to control: none of the CYP isoforms were significantly influenced
Stability in plasma [3]
  stability in plasma (% of test article remaining): No degradation
[4]; 1 μM
  % of the initial content remained in simulated gastric fluid: 76%
[4]; 10 μM
  % of the initial content remained in simulated gastric fluid: 72%
Human plasma proteins; 2.65 μM
  % protein-bound: below the lower limit of quantitation
Human plasma proteins; 2.7, 13.3 and 40.0 μM
  extent of plasma protein binding (rank among species): intermediate
CYP2C19
  % CYP activity relative to control: none of the CYP isoforms were significantly influenced
Dog plasma proteins
  extent of plasma protein binding (rank among species): greatest
[5]; acetate buffer USP pH 4.50, 10 mg/mL
  stability in acidic buffer: stable
[5]; hydrochloric acid buffer USP pH 1.40, 10 mg/mL
  stability in acidic buffer: stable
[5]; pH 1.4, 3 h
  stability in hydrochloric acid buffer without pepsin: stable
[5]; phosphate buffer USP pH 6.80, 10 mg/mL
  stability in acidic buffer: stable
Rat plasma proteins; 2.65 μM
  % protein-bound: below the lower limit of quantitation
Rat plasma proteins; 2.7, 13.3 and 40.0 μM
  extent of plasma protein binding (rank among species): lowest
[6]
  permeation of the Transwell membrane in the absence of Caco-2 cells: detectable levels
Stability in plasma [7]
  stability in plasma (% of test article remaining): No degradation
[8]
  % of test article remaining (metabolic stability): no loss of parent test article
[9]
  plasma concentration: less than 2 μg/mL

## C[C@H]1O[C@@H](O[C@H]2[C@@H](O)C[C@H](O[C@H]3[C@@H](O)C[C@H](O[C@H]4CC[C@@]5(C)[C@H](CC[C@@H]6[C@@H]5C[C@@H](O)[C@]5(C)[C@@H](C7=CC(=O)OC7)CC[C@]65O)C4)O[C@@H]3C)O[C@@H]2C)C[C@H](O)[C@@H]1O [digoxin, reference compound]
P-gp; 1 μM + 100 μM ketoconazole
  Papp A→B at 120 min, 1 μM: 3.7 ×10⁻⁶ cm/s
  Papp B→A at 120 min, 1 μM: 1.8 ×10⁻⁶ cm/s
P-gp; 1 μM, control
  Papp A→B at 120 min, 1 μM: 3.1 ×10⁻⁶ cm/s
  Papp B→A at 120 min, 1 μM: 8.6 ×10⁻⁶ cm/s

## CC(C)NCC(O)COc1cccc2ccccc12 (stereo not drawn) [propranolol]
[10]
  stability in gastric fluid: stable

— PMC4390475 (Journal of pharmaceutical sciences, 2015)
